Results gathered from unrelated publications.
Lines come from different studies, so protocols differ.
Target: Mitogen-activated protein kinase 9 (MAPK9, Homo sapiens, UniProt P45984)

FC(F)(F)Oc1cccc(-c2cnc3ccc(-c4ccncc4)nn23)c1 gave a remaining binding of 76% (cell-free assay; competition with immobilised ligand; 5 µM).
The remaining binding of O=C(Nc1c[nH]nc1C(=O)NC1CCNCC1)c1cc(F)cc(F)c1 is reported as 100% (binding; competition with immobilised ligand; 1 µM).
O=C(NCCCC1CCCCC1)c1ccc(CNC(=O)c2cnn(-c3ccccc3)c2C(F)(F)F)cc1 has a remaining binding of 85% (cell-free assay; competition with immobilised ligand; 0.1 µM).
c1cncc(-c2cccc(Nc3nccc(NC4CCCCC4)n3)c2)c1 has a remaining binding of 74% (binding; competition with immobilised ligand; 10 µM).
COc1cccc(CNC(=O)c2nc3scc(COCc4ccc(C(=O)O)cc4)c3c(=O)[nH]2)c1 has a remaining binding of 97.1% (cell-free assay; competition with immobilised ligand; 1 µM).
For COc1cnc(Nc2cccc(S(N)(=O)=O)c2)nc1N1CCN(c2ccccc2)C(=O)C1, the remaining binding was 69% (binding; competition with immobilised ligand; 1 µM).
CC(C)(C)c1ccc(-c2nc(CBr)nn2-c2cccc(O)c2)cc1 has a remaining binding of 46% (cell-free assay; competition with immobilised ligand; 10 µM).
For C[C@@H]1CN(c2ccc3ncc(-c4ccc5[nH]nc(C6CC6)c5c4)n3n2)C[C@H](C)O1, the remaining binding was 50% (binding; competition with immobilised ligand; 0.5 µM).
C[C@H](c1ccc(F)cc1)N(Cc1cccc(C(=O)O)c1)C(=O)c1cnc2ccccc2c1 has a remaining binding of 81% (cell-free assay; competition with immobilised ligand; 1 µM).
The remaining binding of CN(C)c1ncc(F)c(-c2cnn3ncccc23)n1 is reported as 82% (binding; 1 µM).
The remaining binding of O=C(c1ccc(Nc2ncc(Cl)c(-c3cc4ccccc4s3)n2)cc1)N1CCC(N2CCCC2)CC1 is reported as 9.8% (binding; competition with immobilised ligand; 1 µM).
CNC(=O)Nc1ccc2c(c1)[C@@]1(CC2)OC(=O)N(CC(=O)N(Cc2ccc(F)cc2)[C@@H](C)C(F)(F)F)C1=O has a remaining binding of 69% (cell-free assay; competition with immobilised ligand; 1 µM).
CNC(=O)[C@@H]1CC[C@@H](n2c(-c3ccc4cnccc4c3)nc3ccc(C(=O)NCc4cccc(C(N)=O)c4)cc32)C1 gave a remaining binding of 67% (binding; competition with immobilised ligand; 1 µM).
CN(c1nccc(-c2cnn3ncccc23)n1)C1CC1 gave a remaining binding of 100% (binding; 1 µM).
For CCOCCn1cc(C(=O)Nc2ccc(-n3nc(-c4cccnc4)cc3C(F)(F)F)cn2)ccc1=O, the remaining binding was 97% (cell-free assay; competition with immobilised ligand; 1 µM).
For O=C(c1ccc(Nc2ncc(Cl)c(-c3ccc(Cl)s3)n2)cc1)N1CCC(N2CCCC2)CC1, the remaining binding was 1.1% (binding; competition with immobilised ligand; 1 µM).
C[C@H]1CCN(c2nccc(-c3cnn4ncccc34)n2)C1 gave a remaining binding of 60% (binding; 1 µM).
With COc1ncc2cc3ccccc3nc2c1C#N the remaining binding was 100% (cell-free assay; competition with immobilised ligand; 5 µM).
N[C@@H]1CCN(c2nccc(-c3cnn4ncccc34)n2)C1 has a remaining binding of 100% (binding; 1 µM).
The remaining binding of COc1ccc2cc(OCC3(C(=O)O)CN(C(=O)c4ccc(F)cc4)C3)ccc2c1 is reported as 100% (cell-free assay; competition with immobilised ligand; 1 µM).
For CC1CCCN1c1nccc(-c2cnn3ncccc23)n1 (stereo not drawn), the remaining binding was 100% (binding; 1 µM).
O=C(c1ccc(Nc2nccc(-c3cc4ccccc4s3)n2)cc1)N1CCC(N2CCCC2)CC1 has a remaining binding of 33% (binding; competition with immobilised ligand; 1 µM).
The remaining binding of CCC(=O)N[C@H]1CC[C@@H](C(=O)N(C)c2ccc(-c3nc4ccccc4o3)cc2)C1 is reported as 79% (cell-free assay; competition with immobilised ligand; 1 µM).
The remaining binding of CN(C)c1nccc(-c2cnc3ncccn23)n1 is reported as 60% (binding; 1 µM).
